Holding throughout (format): functional
Assay [1] deals with Staphylococcus aureus. Put plainly: Antimicrobial activity against methicillin-resistant Staphylococcus aureus COL at 37 degC by population analysis method. A digest of the protocol:
(§1)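 Population analysis: S. aureus cultures were grown overnight in TSB, then plated at different cell concentrations on agar containing twofold serial methicillin concentrations. Colonies were counted after 48 h of incubation at 37 or 42°C, giving a methicillin resistance profile.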

Assay [2] concerns Staphylococcus aureus. Briefly: Antimicrobial activity against methicillin-resistant Staphylococcus aureus COL at 42 degC by population analysis method. A digest of the protocol:
as §1

Assay [3] relates to Staphylococcus aureus. Put plainly: Antimicrobial activity against methicillin-resistant Staphylococcus aureus COL transposon mutant C245 harboring Tn551 gene at 42 degC by population analysis method. A digest of the protocol:
as §1

For assay [4], the system named is Staphylococcus aureus. Put plainly: Antimicrobial activity against SCCmec type 1 methicillin-resistant Staphylococcus aureus COL C245Td expressing symporter gene smr1 at 37 degC incubated for 24 hrs by E-test.
In assay [5] the test system is Staphylococcus aureus. Put plainly: Antimicrobial activity against SCCmec type 1 methicillin-resistant Staphylococcus aureus COL C245Td expressing symporter gene smr1 at 42 degC incubated for 24 hrs by E-test.
Assay [6] concerns Staphylococcus aureus. Put plainly: Antimicrobial activity against SCCmec type 1 methicillin-resistant Staphylococcus aureus COL D19455 expressing symporter gene smr1 at 37 degC incubated for 24 hrs by E-test. Conditions: COL D19455, 24 h.
In assay [7] the test system is Staphylococcus aureus. Put plainly: Antimicrobial activity against SCCmec type 1 methicillin-resistant Staphylococcus aureus COL D19455 expressing symporter gene smr1 at 42 degC incubated for 24 hrs by E-test. As to conditions: COL D19455, 24 h.
In assay [8] the test system is Staphylococcus aureus. Put plainly: Antimicrobial activity against SCCmec type 1 methicillin-resistant Staphylococcus aureus COL D19455-T2 expressing symporter gene smr1 at 37 degC incubated for 24 hrs by E-test. As to conditions: COL D19455-T2, 24 h.
Assay [9] has as its system Staphylococcus aureus. Put plainly: Antimicrobial activity against SCCmec type 1 methicillin-resistant Staphylococcus aureus COL D19455-T2 expressing symporter gene smr1 at 42 degC incubated for 24 hrs by E-test. As to conditions: COL D19455-T2, 24 h.
The test system of assay [10] is Staphylococcus aureus. Briefly: Antimicrobial activity against SCCmec type 1 methicillin-resistant Staphylococcus aureus COL E2125 expressing symporter gene smr1 at 37 degC incubated for 24 hrs by E-test. As to conditions: COL E2125, 24 h.
Assay [11] concerns Staphylococcus aureus. Briefly: Antimicrobial activity against SCCmec type 1 methicillin-resistant Staphylococcus aureus COL E2125 expressing symporter gene smr1 at 42 degC incubated for 24 hrs by E-test. As to conditions: COL E2125, 24 h.
In assay [12] the test system is Staphylococcus aureus. Put plainly: Antimicrobial activity against SCCmec type 1 methicillin-resistant Staphylococcus aureus COL E2125-T2 expressing symporter gene smr1 at 37 degC incubated for 24 hrs by E-test. Conditions: COL E2125-T2, 24 h.
Assay [13] relates to Staphylococcus aureus. Put plainly: Antimicrobial activity against SCCmec type 1 methicillin-resistant Staphylococcus aureus COL E2125-T2 expressing symporter gene smr1 at 42 degC incubated for 24 hrs by E-test. As to conditions: COL E2125-T2, 24 h.
The subject of assay [14] is Staphylococcus aureus. Briefly: Antimicrobial activity against SCCmec type 1 methicillin-resistant Staphylococcus aureus COL E3005 expressing symporter gene smr1 at 37 degC incubated for 24 hrs by E-test. As to conditions: COL E3005, 24 h.
Assay [15] concerns Staphylococcus aureus. Briefly: Antimicrobial activity against SCCmec type 1 methicillin-resistant Staphylococcus aureus COL E3005 expressing symporter gene smr1 at 42 degC incubated for 24 hrs by E-test. As to conditions: COL E3005, 24 h.
The test system of assay [16] is Staphylococcus aureus. Put plainly: Antimicrobial activity against SCCmec type 1 methicillin-resistant Staphylococcus aureus COL E3005-T4 expressing symporter gene smr1 at 37 degC incubated for 24 hrs by E-test. As to conditions: COL E3005-T4, 24 h.
The test system of assay [17] is Staphylococcus aureus. Briefly: Antimicrobial activity against SCCmec type 1 methicillin-resistant Staphylococcus aureus COL E3005-T4 expressing symporter gene smr1 at 42 degC incubated for 24 hrs by E-test. Conditions: COL E3005-T4, 24 h.
Assay [18] relates to Staphylococcus aureus. Briefly: Antimicrobial activity against SCCmec type 4 methicillin-resistant Staphylococcus aureus COL MW2 expressing symporter gene smr1 at 37 degC incubated for 24 hrs by E-test. Conditions: COL MW2, 24 h.
For assay [19], the system named is Staphylococcus aureus. Put plainly: Antimicrobial activity against SCCmec type 4 methicillin-resistant Staphylococcus aureus COL MW2 expressing symporter gene smr1 at 42 degC incubated for 24 hrs by E-test. Conditions: COL MW2, 24 h.
Assay [20] relates to Staphylococcus aureus. Briefly: Antimicrobial activity against SCCmec type 4 methicillin-resistant Staphylococcus aureus COL MW2-T expressing symporter gene smr1 at 37 degC incubated for 24 hrs by E-test.
Assay [21] has as its system Staphylococcus aureus. Put plainly: Antimicrobial activity against SCCmec type 4 methicillin-resistant Staphylococcus aureus COL MW2-T expressing symporter gene smr1 at 42 degC incubated for 24 hrs by E-test.
Assay [22] concerns Staphylococcus aureus. Put plainly: Antimicrobial activity against SCCmec type 3 methicillin-resistant Staphylococcus aureus COL 301 expressing symporter gene smr1 at 37 degC incubated for 24 hrs by E-test. Conditions: COL 301, 24 h.
For assay [23], the system named is Staphylococcus aureus. Briefly: Antimicrobial activity against SCCmec type 3 methicillin-resistant Staphylococcus aureus COL 301 expressing symporter gene smr1 at 42 degC incubated for 24 hrs by E-test. Conditions: COL 301, 24 h.
In assay [24] the test system is Staphylococcus aureus. Briefly: Antimicrobial activity against SCCmec type 3 methicillin-resistant Staphylococcus aureus COL 301-T6 expressing symporter gene smr1 at 37 degC incubated for 24 hrs by E-test. As to conditions: COL 301-T6, 24 h.
Assay [25] deals with Staphylococcus aureus. Put plainly: Antimicrobial activity against SCCmec type 3 methicillin-resistant Staphylococcus aureus COL 301-T6 expressing symporter gene smr1 at 42 degC incubated for 24 hrs by E-test. Conditions: COL 301-T6, 24 h.
The subject of assay [26] is Staphylococcus aureus. Briefly: Antimicrobial activity against SCCmec type 1 methicillin-resistant Staphylococcus aureus COL 319 expressing symporter gene smr1 at 37 degC incubated for 24 hrs by E-test. As to conditions: COL 319, 24 h.
Assay [27] concerns Staphylococcus aureus. Put plainly: Antimicrobial activity against SCCmec type 1 methicillin-resistant Staphylococcus aureus COL 319 expressing symporter gene smr1 at 42 degC incubated for 24 hrs by E-test. As to conditions: COL 319, 24 h.
Assay [28] deals with Staphylococcus aureus. Put plainly: Antimicrobial activity against SCCmec type 1 methicillin-resistant Staphylococcus aureus COL 319-T1 expressing symporter gene smr1 at 37 degC incubated for 24 hrs by E-test. As to conditions: COL 319-T1, 24 h.
The test system of assay [29] is Staphylococcus aureus. Put plainly: Antimicrobial activity against SCCmec type 1 methicillin-resistant Staphylococcus aureus COL 319-T1 expressing symporter gene smr1 at 42 degC incubated for 24 hrs by E-test. Conditions: COL 319-T1, 24 h.
Assay [30] concerns Staphylococcus aureus. Briefly: Antimicrobial activity against SCCmec type 1 methicillin-resistant Staphylococcus aureus COL 404 expressing symporter gene smr1 at 37 degC incubated for 24 hrs by E-test. Conditions: COL 404, 24 h.
The test system of assay [31] is Staphylococcus aureus. Briefly: Antimicrobial activity against SCCmec type 1 methicillin-resistant Staphylococcus aureus COL 404 expressing symporter gene smr1 at 42 degC incubated for 24 hrs by E-test. As to conditions: COL 404, 24 h.
Assay [32] concerns Staphylococcus aureus. Put plainly: Antimicrobial activity against SCCmec type 1 methicillin-resistant Staphylococcus aureus COL 404-T3 expressing symporter gene smr1 at 37 degC incubated for 24 hrs by E-test. Conditions: COL 404-T3, 24 h.
Assay [33] concerns Staphylococcus aureus. Put plainly: Antimicrobial activity against SCCmec type 1 methicillin-resistant Staphylococcus aureus COL 404-T3 expressing symporter gene smr1 at 42 degC incubated for 24 hrs by E-test. Conditions: COL 404-T3, 24 h.
Assay [34] has as its system Staphylococcus aureus. Put plainly: Antimicrobial activity against SCCmec type 1 methicillin-resistant Staphylococcus aureus COL RUSA11 expressing symporter gene smr1 at 37 degC incubated for 24 hrs by E-test. Conditions: COL RUSA11, 24 h.
The test system of assay [35] is Staphylococcus aureus. Briefly: Antimicrobial activity against SCCmec type 1 methicillin-resistant Staphylococcus aureus COL RUSA11 expressing symporter gene smr1 at 42 degC incubated for 24 hrs by E-test. Conditions: COL RUSA11, 24 h.
The subject of assay [36] is Staphylococcus aureus. Briefly: Antimicrobial activity against SCCmec type 1 methicillin-resistant Staphylococcus aureus COL RUSA11-T3 expressing symporter gene smr1 at 37 degC incubated for 24 hrs by E-test. Conditions: COL RUSA11-T3, 24 h.
Assay [37] deals with Staphylococcus aureus. Briefly: Antimicrobial activity against SCCmec type 1 methicillin-resistant Staphylococcus aureus COL RUSA11-T3 expressing symporter gene smr1 at 42 degC incubated for 24 hrs by E-test. As to conditions: COL RUSA11-T3, 24 h.

≈ marks a conversion by molar mass, not a printed value. Bridge positions count the residues as written; N and C are the ends. Square brackets hold non-standard residues; d marks the D form. Peptide text beside a SMILES is read from it. * marks the point of attachment. Ileψ(thiazoline)Cys = CC[C@H](C)[C@H](N)C1=N[C@H](C(=O)*)CS1; dOrn = NCCC[C@@H](N)C(=O)O

Turning to `CC[C@H](C)[C@H](N)C1=N[C@H](C(=O)N[C@@H](CC(C)C)C(=O)N[C@H](CCC(=O)O)C(=O)N[C@H](C(=O)N[C@H]2CCCCNC(=O)[C@H](CC(N)=O)NC(=O)[C@@H](CC(=O)O)NC(=O)[C@H](Cc3cnc[nH]3)NC(=O)[C@@H](Cc3ccccc3)NC(=O)[C@H]([C@@H](C)CC)NC(=O)[C@@H](CCCN)NC2=O)[C@@H](C)CC)CS1` [BACITRACIN] ({Ileψ(thiazoline)Cys}-L[dE]IK[dOrn]I[dF]H[dD]N; lactam 4-C), the MIC in [1] and in [2] was 50 µg/mL (≈ 35.1 µM) throughout.

For `N[C@@H]1CONC1=O` [CYCLOSERINE], the MIC in assay [1] and in [2] was 50 µg/mL (≈ 490 µM) each time.

With `C[C@@H]1O[C@@H]1P(=O)(O)O` [FOSFOMYCIN], the MIC (commonly the lowest concentration found to suppress growth) in assay [1] amounted to 50 µg/mL (≈ 362 µM); in assay [2], 25 µg/mL (≈ 181 µM).

In assay [3], `COc1cccc(OC)c1C(=O)N[C@@H]1C(=O)N2[C@@H]1SC(C)(C)[C@@H]2C(=O)O` [METHICILLIN] yielded an MIC of 400 µg/mL (≈ 1050 µM).

With `Cc1onc(-c2ccccc2)c1C(=O)N[C@@H]1C(=O)N2[C@@H]1SC(C)(C)[C@@H]2C(=O)O` [OXACILLIN], the MIC in assay [4] is more than 256 µg/mL; in assay [5], more than 256 µg/mL; in [6], 1 µg/mL (≈ 2.49 µM); in assay [7], 0.25 µg/mL (≈ 0.623 µM); in assay [8], 64 µg/mL (≈ 159 µM); in assay [9], 0.25 µg/mL (≈ 0.623 µM). Also, the MIC in [10] worked out at 1 µg/mL (≈ 2.49 µM); in assay [11], 0.25 µg/mL (≈ 0.623 µM); in [12], 128 µg/mL (≈ 319 µM); in assay [13], 0.5 µg/mL (≈ 1.25 µM); in [14], 1.5 µg/mL (≈ 3.74 µM); in assay [15] it was 0.5 µg/mL (≈ 1.25 µM). Further, the MIC in assay [16] came out at 12 µg/mL (≈ 29.9 µM); in assay [17], 0.38 µg/mL (≈ 0.947 µM); in assay [18] it was 0.75 µg/mL (≈ 1.87 µM); in assay [19], 0.75 µg/mL (≈ 1.87 µM); in assay [20], 8 µg/mL (≈ 19.9 µM); in [21], 0.75 µg/mL (≈ 1.87 µM). The minimal inhibitory concentration (MIC) in [22] was more than 256 µg/mL; in assay [23], 1 µg/mL (≈ 2.49 µM); in assay [24], more than 256 µg/mL; in assay [25], 16 µg/mL (≈ 39.9 µM); in assay [26] it was more than 256 µg/mL; in assay [27] it was 0.75 µg/mL (≈ 1.87 µM). The MIC was more than 256 µg/mL in assay [28]; more than 256 µg/mL in [29]; more than 256 µg/mL in assay [30]; 1 µg/mL (≈ 2.49 µM) in [31]; more than 256 µg/mL in [32]; more than 256 µg/mL in [33]. Moreover, the MIC in assay [34] was 0.5 µg/mL (≈ 1.25 µM); in assay [35], 0.19 µg/mL (≈ 0.473 µM); in assay [36], 4 µg/mL (≈ 9.96 µM); in assay [37], 0.25 µg/mL (≈ 0.623 µM).

On to `CN(C)[C@@H]1C(O)=C(C(N)=O)C(=O)[C@@]2(O)C(O)=C3C(=O)c4c(O)cccc4[C@@](C)(O)[C@H]3C[C@@H]12` [TETRACYCLINE], for which the minimum inhibitory concentration (MIC) in [1] and in assay [2] was 100 µg/mL (≈ 225 µM) throughout.

Consider `CN[C@H](CC(C)C)C(=O)N[C@H]1C(=O)N[C@@H](CC(N)=O)C(=O)N[C@H]2C(=O)N[C@H]3C(=O)N[C@H](C(=O)N[C@H](C(=O)O)c4cc(O)cc(O)c4-c4cc3ccc4O)[C@H](O)c3ccc(c(Cl)c3)Oc3cc2cc(c3O[C@@H]2O[C@H](CO)[C@@H](O)[C@H](O)[C@H]2O[C@H]2C[C@](C)(N)[C@H](O)[C@H](C)O2)Oc2ccc(cc2Cl)[C@H]1O` [VANCOMYCIN], for which the MIC in [1] was 1.5 µg/mL (≈ 1.04 µM); in assay [2], 3 µg/mL (≈ 2.07 µM).

Source of the values: ChEMBL document CHEMBL1153559, “Role of a sodium-dependent symporter homologue in the thermosensitivity of beta-lactam antibiotic resistance and cell wall composition in Staphylococcus aureus” (2008).
